Experimental data from different studies.
Target: Non-receptor tyrosine-protein kinase TNK1 (TNK1, Homo sapiens, UniProt Q13470)
Residues used in one study (Q13470 1-666): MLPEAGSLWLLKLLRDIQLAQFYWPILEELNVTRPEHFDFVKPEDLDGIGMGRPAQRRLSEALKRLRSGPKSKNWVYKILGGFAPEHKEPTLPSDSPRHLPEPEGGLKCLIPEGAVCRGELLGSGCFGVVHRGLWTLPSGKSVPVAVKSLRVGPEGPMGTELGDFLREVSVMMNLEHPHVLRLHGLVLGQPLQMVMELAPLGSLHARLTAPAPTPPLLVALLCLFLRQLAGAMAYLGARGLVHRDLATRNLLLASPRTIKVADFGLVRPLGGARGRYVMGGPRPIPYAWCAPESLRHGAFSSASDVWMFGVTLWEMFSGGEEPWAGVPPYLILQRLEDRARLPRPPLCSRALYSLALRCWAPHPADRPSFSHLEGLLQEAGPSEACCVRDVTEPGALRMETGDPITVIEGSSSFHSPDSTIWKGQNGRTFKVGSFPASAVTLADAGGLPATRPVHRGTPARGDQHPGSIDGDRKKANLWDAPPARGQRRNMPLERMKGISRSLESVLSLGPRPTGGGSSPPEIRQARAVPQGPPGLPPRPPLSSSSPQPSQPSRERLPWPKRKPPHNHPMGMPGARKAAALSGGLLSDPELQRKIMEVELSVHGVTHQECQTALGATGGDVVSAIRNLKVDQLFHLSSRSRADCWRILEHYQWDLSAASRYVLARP

SMILES | assay | conditions | remaining binding
Cc1cnn2ncc(-c3ccnc(N(C)C)n3)c2c1 | binding | 1 µM | 98%
COc1cc(C(=O)N2CCC(N3CCN(C)CC3)CC2)ccc1Nc1ncc2c(n1)N(C)c1ccccc1C(=O)N2C | binding, competition with immobilised ligand | 10 µM | 2.8%
C=CC(=O)N1CCC(C(=O)NCC(=O)N2CCN(c3nc(-c4cnc(N)nc4C(F)F)nc(N4CCOCC4)n3)CC2)CC1 | binding, competition with immobilised ligand | 1 µM | 83%
CN(c1nccc(-c2cnn3ncccc23)n1)C1CC1 | binding | 1 µM | 84%
O=C(NCCCN1CCOCC1)c1ccc(Nc2nccc(-c3cc4ccccc4s3)n2)cc1 | binding, competition with immobilised ligand | 1 µM | 41%
CN(C)c1ncc(F)c(-c2cnn3ncccc23)n1 | binding | 1 µM | 100%
CC(C)CC(=O)N1CCc2nc(-c3ccc(Br)cc3)nc(N(C)Cc3ccccc3)c2C1 | cell-free assay, competition with immobilised ligand | 0.1 µM | 100%
c1cncc(-c2cccc(Nc3nccc(NC4CCCCC4)n3)c2)c1 | binding, competition with immobilised ligand | 10 µM | 40%
C[C@H]1CCN(c2nccc(-c3cnn4ncccc34)n2)C1 | binding | 1 µM | 100%
O=C(c1ccc(Nc2nccc(-c3cc4ccccc4s3)n2)cc1)N1CCC(N2CCCC2)CC1 | binding, competition with immobilised ligand | 1 µM | 27%
Cn1cc(Cl)c2c(Oc3c(F)cc(Nc4cc(Cl)nc(N)n4)cc3F)ccnc21 | cell-free assay, competition with immobilised ligand | 0.1 µM | 100%
FC(F)(F)Oc1cccc(-c2cnc3ccc(-c4ccncc4)nn23)c1 | binding, competition with immobilised ligand | 5 µM | 88%
CC1=C(C#N)C(c2ccc3c(c2)c(NC(=O)c2ccccc2C)nn3C)C(C#N)=C(C)N1 | cell-free assay, competition with immobilised ligand | 1 µM | 76%
O=C(c1ccc(Nc2ncc(Cl)c(-c3ccc(Cl)s3)n2)cc1)N1CCC(N2CCCC2)CC1 | binding, competition with immobilised ligand | 1 µM | 13%
C[C@@H](c1cccc(C#N)c1)n1cc(Cl)cc(C(N)=O)c1=N | cell-free assay, competition with immobilised ligand | 1 µM | 94%
COc1cnc(Nc2cccc(S(N)(=O)=O)c2)nc1N1CCN(c2ccccc2)CC1 | binding, competition with immobilised ligand | 1 µM | 98%
Cc1c[nH]c2nccc(Oc3c(F)cc(Nc4cc(Cl)nc(N)n4)cc3F)c12 | cell-free assay, competition with immobilised ligand | 0.1 µM | 100%
N[C@H]1CCN(c2nccc(-c3cnn4ncccc34)n2)C1 | binding | 1 µM | 0%
CN1CCN(c2cnc3c(C4CCN(C(=O)c5ccc(OC(F)(F)F)cc5N)CC4)ncnc3c2)CC1 | cell-free assay, competition with immobilised ligand | 1 µM | 100%
O=C(NCC1CCOCC1)c1n[nH]cc1NC(=O)c1c(F)cccc1F | binding, competition with immobilised ligand | 1 µM | 98%
O=C(Nc1ccc(Oc2ccc(F)cc2)cc1)N1CCc2ncccc2[C@H]1c1ccc(F)cc1 | cell-free assay, competition with immobilised ligand | 1 µM | 96%
CN(CCCC(F)(F)F)c1nccc(-c2cnn3ncccc23)n1 | binding | 1 µM | 83%
